SR-BI uptake up: activators of SR-BI mediated HDL lipid uptake. CHO ldlA[mSR-BI] cells, DiI-HDL uptake fluorescence, 3 h; 100 = double the neutral-control signal. activation, % at 12.5 µM. 0.096% of 320,000 active. AID 504775;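 active means mean replicate activation of at least 60% and every replicate at or above 60%; inconclusive means mean or all-replicate condition met, but not both; inactive means mean below 60% and not all replicates reaching 60%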
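Assay system: LDL receptor-deficient CHO ldlA cells overexpressing murine SR-BI / Medium: BSA-supplemented, HEPES-buffered Ham's F12, pH 7.4 / Probe or stimulus: DiI-labelled HDL at 10 µg/mL final / Timing: compound with DiI-HDL co-incubation, 3 h at 37 °C / Technique: bottom-read cell fluorescence after medium removal, ex 550/em 595 nm / Measure: HDL uptake via cellular fluorescence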
SR-BI HDL uptake: blocks mouse SR-BI lipid uptake from DiI-HDL. Q61009. 0.96% of 320,000 active. ldlA[mSR-BI] CHO cells, DiI-HDL uptake fluorescence, 3 h. inhibition, % at 12.5 µM;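 active means mean replicate inhibition of at least 70% and a set share of replicates each scoring 70 or more; inconclusive means meets just one of the two criteria; inactive means fails both criteria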
Target sequence (Q61009 whole entry, looked up): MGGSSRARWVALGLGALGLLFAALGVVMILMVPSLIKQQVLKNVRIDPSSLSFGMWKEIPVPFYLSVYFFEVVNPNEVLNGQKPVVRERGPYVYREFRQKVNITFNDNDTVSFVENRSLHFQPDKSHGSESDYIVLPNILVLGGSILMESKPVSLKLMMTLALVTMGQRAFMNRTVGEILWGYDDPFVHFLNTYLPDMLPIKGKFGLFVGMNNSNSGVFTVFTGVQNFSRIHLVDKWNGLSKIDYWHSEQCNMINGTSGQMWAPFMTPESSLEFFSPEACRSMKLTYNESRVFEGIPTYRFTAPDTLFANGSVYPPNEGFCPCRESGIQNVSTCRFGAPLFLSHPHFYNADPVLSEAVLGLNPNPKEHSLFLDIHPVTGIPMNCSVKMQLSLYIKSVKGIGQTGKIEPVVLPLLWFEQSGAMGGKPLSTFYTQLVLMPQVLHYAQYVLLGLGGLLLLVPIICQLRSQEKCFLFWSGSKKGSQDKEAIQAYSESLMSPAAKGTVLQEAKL
Bfl-1 A1 inh: inhibitors of the anti-apoptotic protein A1, read as caspase activation; MEF A1-2A-BIM cells, Caspase-Glo 3/7 luminescence, 3 h; percent of clofoctol response, vehicle zero; caspase activation, % (concentration not given with the values); 0.066% of 330,000 active;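 active means over half of replicate activation scores above 10%, or exactly half above 10 with the replicate mean above 10; inconclusive means replicate mean below 10 yet half the replicates above 10; inactive means over half of replicates below 10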
Vif imaging: HIV Vif inhibition | 0.35% of 340,000 active | HEK293T cells, Vif self-association by quenched fluorescence, imaging, 24 h | inhibition, % at 7.49 µM | AID 602346; in the data active means inhibition above about 50%, passing the limit was not always enough; inconclusive means no clear call, values can overlap the other calls; inactive means below about 31%
TAG inh: reduces triacylglycerol accumulation in H9c2 cells. 0.66% of 230,000 active. inhibition, % at 12.5 µM. Nile Red lipid (TAG) fluorescence; cells loaded with 200 µM oleic acid. AID 651582;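 active means pattern-corrected inhibition of lipid staining of at least 50% with the nuclear-stain viability signal not falling by more than 50%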
A number is an active result; 0 = inactive; ? = inconclusive; - = no result shown. Hits are enriched below; roughly 1.6% of the tested compounds scored in any of these assays.

SMILES	SR-BI uptake up	SR-BI HDL uptake	Bfl-1 A1 inh	Vif imaging	TAG inh
O=c1c(Br)c(Br)cnn1-c1ccccc1	0	0	-	0	90
CC(=O)Nc1ccc(S(=O)(=O)N2CCCN(c3nc(C)cc(C)c3C#N)CC2)cc1	0	0	0	0	0
Cc1cc(NC(=O)c2cc3cccc([N+](=O)[O-])c3[nH]2)ccc1F	0	77	0	0	0
CN(C)c1ccc(/C=C/c2ccc3c4ccccc4ccc3[n+]2-c2ccccc2)cc1	?	0	-	0	67
Cc1cc(OC(=O)c2c(F)cc(F)cc2F)nc(C)n1	0	0	0	0	0
CCOc1cc(NC(=O)c2ccccn2)c(OCC)cc1NC(=O)c1ccccc1	0	0	0	0	0
C(=N\Nc1nc2ccccc2[nH]1)/c1ccc2c(c1)OCO2	0	0	-	0	0
Cc1ccc(NC(=O)CSC(C)C(=O)OCC(=O)N2CCN(C(=O)c3ccco3)CC2)cc1 (configuration not stated)	0	0	0	61	0
CC(C)C[C@@H](CN1CCCC1CN1C(=S)NC[C@@H]1Cc1ccc(O)cc1)N1C[C@H](Cc2ccc(O)cc2)N(CCc2ccccc2)C1=S (some centres not stated)	177.2	0	-	0	0
O=[N+]([O-])c1ccc(-c2ccc(S(=O)(=O)N3CCOCC3)cc2)cc1	0	80.2	0	0	0
C(=C/c1nccc2c1[nH]c1ccccc12)/c1ccc2c(c1)OCO2	0	0	-	72	0
CC(C)C[C@H]1CN=C(Nc2ccccc2)N1CC1CCC(C(C)(C)C)CC1 (some centres not stated)	0	0	0	0	59
COc1ccc(OC)c2sc(NC(=O)c3ccc(Cl)s3)nc12	0	87.2	0	0	0
Fc1ccc(-c2nc(-c3cccs3)[nH]c2-c2ccc(F)cc2)cc1	0	0	0	0	-
OC(COc1ccc(CNCCc2ccccc2F)cc1)CN1CCCCC1 (configuration not stated)	0	0	0	0	0
COc1ccc(-c2nn(C)c3sc(C(=O)NCc4ccco4)cc23)cc1OC	0	0	0	0	0
COc1cccc(NC(=O)c2cc(-c3cccnc3)nc3c(Cl)cccc23)c1	0	82	0	0	-
COc1ccc(Cl)cc1C(=O)Nc1cccnc1	0	0	0	53	0
CN(C(=O)C(Cl)Cl)C1CC2C=CC1C2 (configuration not stated)	0	0	0	0	0
CS(=O)(=O)N(CC(=O)N1CCCC1)Cc1ccc(Cl)c(Cl)c1	0	0	0	0	-
O=C(c1cnn2c(C(F)(F)F)cc(-c3ccc(Br)cc3)nc12)N1CCOCC1	0	0	-	0	0
CC(C)Oc1ccc(/C=N/NC(=O)C(CSCc2ccccc2)NC(=O)c2ccc([N+](=O)[O-])cc2)cc1 (configuration not stated)	0	0	0	0	54
CC1(C(=O)N2CCC(CO)(Cc3cccc(C(F)(F)F)c3)CC2)CC1	0	85.2	0	0	0
C=C[C@@]1(C)CC(=O)[C@]2(O)[C@@]3(C)[C@@H](O)CCC(C)(C)[C@@H]3[C@H](OC(C)=O)[C@H](O)[C@@]2(C)O1	0	0	0	82	-
CCOC(=O)C1CCN(S(=O)(=O)c2cccc(-c3cn4cc(C)ccc4n3)c2)CC1	0	0	0	64	-
SMILES	SR-BI uptake up	SR-BI HDL uptake	Bfl-1 A1 inh	Vif imaging	TAG inh
CC(C)c1c(C(=O)N/N=C/c2ccc(C(F)(F)F)cc2)nnn1-c1nonc1N	0	77.1	0	0	-
C/C(=N/N1CCN(Cc2cccc3ccccc23)CC1)c1ccco1	0	0	0	0	0
COc1c(Cl)cnn(-c2ccc(C)cc2)c1=O	0	0	0	0	-
COc1ccc(C(=O)NCCN2CCCC2)cc1[N+](=O)[O-]	0	0	0	0	-
Cc1ccc(/C=N/NC(=O)c2c(-c3ccccc3)noc2C)c(O)c1	0	107.7	0	0	0
O=S(=O)(c1ccc(NC(=S)NN=Cc2ccccc2O)cc1)N1CCCCC1	0	92	-	0	0
Cc1ccc(Nc2c([N+](=O)[O-])c(=O)n(C)c3ccccc23)cc1C	0	71	0	0	-
O=C(Cn1cnc([N+](=O)[O-])c1)Nc1ccc(Cl)cc1Cl	-	-	-	64	0
CCCCCc1ccc(OCCCC[n+]2ccccc2)c(CCCCC)c1	0	0	0	0	0
CSc1ccccc1NC(=O)CN(Cc1ccccc1)S(C)(=O)=O	0	75	0	0	0
Cc1cccc(N2CCN(C(=O)c3ccc4c(c3)NC(=O)C(CSCc3cccc(F)c3)N4)CC2C)c1 (configuration not stated)	0	0	0	61	-
CN(C(=O)COC(=O)CNC(=O)c1ccccc1F)C1CCCCC1	0	0	0	0	0
CC(=O)N1c2cc3ccccc3cc2N(C(C)=O)c2cc3ccccc3cc21	0	0	-	0	0
O=C(COC(=O)c1ccc(S(=O)(=O)Nc2ccccc2)cc1)NC1CCCC1	0	0	0	0	0
N#Cc1cc[n+](CC(=O)c2ccc(NC(=O)c3ccccc3)cc2)cc1	-	-	0	0	0
O=C(Nc1nc(-c2ccccn2)cs1)c1ccc(Cl)s1	0	0	0	0	54.1
CC(=O)Nc1ccc(C(=O)N/N=C/C2CC3C=CC2C3)cc1 (configuration not stated)	0	0	0	0	0
CCOc1ccc(S(=O)(=O)N(CC)CC(=O)NCc2ccccn2)cc1C	-	-	0	0	-
CCc1cccc2c(C(=O)COC(=O)/C=C/c3ccc(O)c(OC)c3)c[nH]c12	0	76	0	0	-
COc1ccc(C(=O)N2CCN(S(=O)(=O)c3ccc(Br)cc3)CC2)cc1	0	0	0	0	0
CC(C)(C)c1ccc2c(c1)OC(C(=O)N/N=C\c1ccc[nH]1)CO2 (configuration not stated)	0	0	24	0	-
COc1cc(Br)cc(/C=C/c2ccc3cccc(O)c3n2)c1O	0	91	0	0	-
C[C@@]12C(=O)N(CC3CCCO3)CC(=O)N1[C@H]1c3cc(Cl)ccc3OC[C@@H]1[C@@H]2c1ccccc1 (some centres not stated)	0	0	0	0	-
CC1(c2cccc(Br)c2)NC(=O)N(CC(=O)Nc2ccc3c(c2)OCCO3)C1=O (configuration not stated)	0	0	0	0	0
O=C(OCc1ccccc1Cl)C1CC(=O)N(Cc2ccco2)C1 (configuration not stated)	0	0	0	0	0
SMILES	SR-BI uptake up	SR-BI HDL uptake	Bfl-1 A1 inh	Vif imaging	TAG inh
O=[N+]([O-])c1ccccc1N/N=C1\CC2CC=CC12 (configuration not stated)	0	0	0	0	0
COc1ccc(-n2c(C)cc(C(=O)CN3C(=O)c4ccccc4C3=O)c2C)cc1	0	0	0	0	-
Cc1nc2sc(C(=O)Nc3ccccc3Cc3ccccc3)c(C)c2c(=O)[nH]1	0	0	0	0	0
O=C(N/N=C/c1c(O)ccc2ccccc12)c1ccc(CO)nc1	0	0	0	0	-
COc1cc2sc3ccc(C#Cc4ccc(N)cc4)cc3c(=O)c2cc1OC	0	0	0	0	0
COCCNC(=O)C1CCCN(C(=O)c2cccnc2Oc2ccccc2)CC1 (configuration not stated)	-	-	-	0	0
Cn1nc(C(F)(F)F)c2cc(C(=O)Nc3ccc(Cl)cc3)sc21	0	83	0	0	0
O=C(N/N=C/c1cc(Cl)ccc1O)c1ccncc1	0	115.4	0	0	53.2
Cc1cc(C)c(C#N)c(Oc2ccccc2Br)n1	0	0	0	-	0

Screening results (PubChem BioAssay)
